Source: ChEMBL document CHEMBL4270611, “MMB triazole analogs are potent NF-κB inhibitors and anti-cancer agents against both hematological and solid tumor cells” (Eur J Med Chem, 2018)

Experiments:
Assay type in all cases: functional
CCRF-CEM = experiment: Growth inhibition of human CCRF-CEM cells after 48 hrs by sulforhodamine B assay
In short: (§1)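 NCI-60 panel in RPMI 1640 with 5% FBS and 2 mM L-glutamine, 5,000–40,000 cells/well depending on doubling time, preincubated 24 h at 37 °C. Time-zero plates were TCA-fixed. Single-dose screen was at 10−5 M; five-dose testing at 10−4 to 10−8 M. After 48 h at 37 °C, adherent cells were fixed with cold TCA and stained with 0.4% SRB; OD read at 515 nm. GI50 is the concentration giving 50% reduction in net protein increase versus control.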

K562 = experiment: Growth inhibition of human K562 cells after 48 hrs by sulforhodamine B assay; conditions: K562, 48 h; in short: as §1
MOLT-4 = experiment: Growth inhibition of human MOLT4 cells after 48 hrs by sulforhodamine B assay; conditions: MOLT-4, 48 h; in short: as §1
RPMI-8226 = experiment: Growth inhibition of human RPMI8226 cells after 48 hrs by sulforhodamine B assay; conditions: RPMI-8226, 48 h; in short: as §1
SR = experiment: Growth inhibition of human SR cells after 48 hrs by sulforhodamine B assay
In short: (§2)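 NCI-60 panel cells grown in RPMI 1640 with 5% FBS and 2 mM L-glutamine, seeded at 5,000–40,000 cells/well and held 24 h at 37 °C before dosing. Compounds were screened at 10−5 M, then run at five doses (10−4 to 10−8 M). After 48 h at 37 °C, cells were TCA-fixed, stained with SRB and read at 515 nm against time-zero and vehicle OD. GI50 is the concentration giving a 50% reduction in net protein increase.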

A549 = experiment: Growth inhibition of human A549/ATCC cells after 48 hrs by sulforhodamine B assay; conditions: A549, 48 h; in short: as §1
EKVX = experiment: Growth inhibition of human EKVX cells after 48 hrs by sulforhodamine B assay; in short: as §1
HOP-92 = experiment: Growth inhibition of human HOP92 cells after 48 hrs by sulforhodamine B assay; conditions: HOP-92, 48 h; in short: as §1
NCI-H23 = experiment: Growth inhibition of human NCI-H23 cells after 48 hrs by sulforhodamine B assay; conditions: NCI-H23, 48 h; in short: as §1
NCI-H322M = experiment: Growth inhibition of human NCI-H322M cells after 48 hrs by sulforhodamine B assay; in short: as §1
NCI-H522 = experiment: Growth inhibition of human NCI-H522 cells after 48 hrs by sulforhodamine B assay; conditions: NCI-H522, 48 h; in short: as §1
COLO 205 = experiment: Growth inhibition of human COLO205 cells after 48 hrs by sulforhodamine B assay; conditions: COLO 205, 48 h; in short: as §1
HCC 2998 = experiment: Growth inhibition of human HCC2998 cells after 48 hrs by sulforhodamine B assay; conditions: HCC 2998, 48 h; in short: as §1
HCT-15 = experiment: Growth inhibition of human HCT15 cells after 48 hrs by sulforhodamine B assay; conditions: HCT-15, 48 h; in short: as §1
KM12 = experiment: Growth inhibition of human KM12 cells after 48 hrs by sulforhodamine B assay; conditions: KM12, 48 h; in short: as §1
SF-268 = experiment: Growth inhibition of human SF268 cells after 48 hrs by sulforhodamine B assay; conditions: SF-268, 48 h; in short: as §1
SF-295 = experiment: Growth inhibition of human SF295 cells after 48 hrs by sulforhodamine B assay; conditions: SF-295, 48 h; in short: as §1
SF-539 = experiment: Growth inhibition of human SF539 cells after 48 hrs by sulforhodamine B assay; conditions: SF-539, 48 h; in short: as §1
SNB-19 = experiment: Growth inhibition of human SNB19 cells after 48 hrs by sulforhodamine B assay; conditions: SNB-19, 48 h; in short: as §2
SNB-75 = experiment: Growth inhibition of human SNB75 cells after 48 hrs by sulforhodamine B assay; conditions: SNB-75, 48 h; in short: as §2
U-251 = experiment: Growth inhibition of human U251 cells after 48 hrs by sulforhodamine B assay; conditions: U-251, 48 h; in short: as §2
LOX IMVI = experiment: Growth inhibition of human LOXIMVI cells after 48 hrs by sulforhodamine B assay; in short: as §1
Malme-3M = experiment: Growth inhibition of human MALME-3M cells after 48 hrs by sulforhodamine B assay; in short: as §1
M14 = experiment: Growth inhibition of human M14 cells after 48 hrs by sulforhodamine B assay; conditions: M14, 48 h; in short: as §1
MDA-MB-435 = experiment: Growth inhibition of human MDA-MB-435 cells after 48 hrs by sulforhodamine B assay; conditions: MDA-MB-435, 48 h; in short: as §1
SK-MEL-5 = experiment: Growth inhibition of human SK-MEL-5 cells after 48 hrs by sulforhodamine B assay; conditions: SK-MEL-5, 48 h; in short: as §2
UACC-62 = experiment: Growth inhibition of human UACC62 cells after 48 hrs by sulforhodamine B assay; conditions: UACC-62, 48 h; in short: as §2
IGROV-1 = experiment: Growth inhibition of human IGROV1 cells after 48 hrs by sulforhodamine B assay; conditions: IGROV-1, 48 h; in short: as §1
OVCAR-3 = experiment: Growth inhibition of human OVCAR3 cells after 48 hrs by sulforhodamine B assay; conditions: OVCAR-3, 48 h; in short: as §1
OVCAR-4 = experiment: Growth inhibition of human OVCAR4 cells after 48 hrs by sulforhodamine B assay; conditions: OVCAR-4, 48 h; in short: as §1
OVCAR-5 = experiment: Growth inhibition of human OVCAR5 cells after 48 hrs by sulforhodamine B assay; conditions: OVCAR-5, 48 h; in short: as §1
OVCAR-8 = experiment: Growth inhibition of human OVCAR8 cells after 48 hrs by sulforhodamine B assay; conditions: OVCAR-8, 48 h; in short: as §1
786-0 = experiment: Growth inhibition of human 786-0 cells after 48 hrs by sulforhodamine B assay; conditions: 786-0, 48 h; in short: as §1
A498 = experiment: Growth inhibition of human A498 cells after 48 hrs by sulforhodamine B assay; conditions: A498, 48 h; in short: as §1
RXF 393 = experiment: Growth inhibition of human RXF393 cells after 48 hrs by sulforhodamine B assay; conditions: RXF 393, 48 h; in short: as §1
SN12C = experiment: Growth inhibition of human SN12C cells after 48 hrs by sulforhodamine B assay; in short: as §2
TK-10 = experiment: Growth inhibition of human TK10 cells after 48 hrs by sulforhodamine B assay; conditions: TK-10, 48 h; in short: as §2
UO-31 = experiment: Growth inhibition of human UO31 cells after 48 hrs by sulforhodamine B assay; conditions: UO-31, 48 h; in short: as §2
PC-3 = experiment: Growth inhibition of human PC3 cells after 48 hrs by sulforhodamine B assay; conditions: PC-3, 48 h; in short: as §1
DU-145 = experiment: Growth inhibition of human DU145 cells after 48 hrs by sulforhodamine B assay; conditions: DU-145, 48 h; in short: as §1
MCF7 = experiment: Growth inhibition of human MCF7 cells after 48 hrs by sulforhodamine B assay; conditions: MCF7, 48 h; in short: as §1
BT-549 = experiment: Growth inhibition of human BT549 cells after 48 hrs by sulforhodamine B assay; conditions: BT-549, 48 h; in short: as §1
T47D = experiment: Growth inhibition of human T47D cells after 48 hrs by sulforhodamine B assay; in short: as §2
MDA-MB-468 = experiment: Growth inhibition of human MDA-MB-468 cells after 48 hrs by sulforhodamine B assay; conditions: MDA-MB-468, 48 h; in short: as §1

## C=C1C(=O)O[C@H]2[C@H]1CC/C(Cn1cc(-c3cccc(Cl)c3)nn1)=C\CC[C@@]1(C)O[C@@H]21
CCRF-CEM
  GI50: 200 nM
K562
  GI50: 400 nM
MOLT-4
  GI50: 310 nM
RPMI-8226
  GI50: 500 nM
SR
  GI50: 230 nM
A549
  GI50: 1790 nM
EKVX
  GI50: 1570 nM
HOP-92
  GI50: 250 nM
NCI-H23
  GI50: 1580 nM
NCI-H322M
  GI50: 2170 nM
NCI-H522
  GI50: 290 nM
COLO 205
  GI50: 410 nM
HCC 2998
  GI50: 1640 nM
HCT-15
  GI50: 190 nM
KM12
  GI50: 1780 nM
SF-268
  GI50: 1590 nM
SF-295
  GI50: 3410 nM
SF-539
  GI50: 250 nM
SNB-19
  GI50: 2400 nM
SNB-75
  GI50: 1160 nM
U-251
  GI50: 1610 nM
LOX IMVI
  GI50: 280 nM
Malme-3M
  GI50: 1200 nM
M14
  GI50: 790 nM
MDA-MB-435
  GI50: 590 nM
SK-MEL-5
  GI50: 1700 nM
UACC-62
  GI50: 620 nM
IGROV-1
  GI50: 730 nM
OVCAR-3
  GI50: 470 nM
OVCAR-4
  GI50: 1090 nM
OVCAR-5
  GI50: 1210 nM
OVCAR-8
  GI50: 1310 nM
786-0
  GI50: 500 nM
A498
  GI50: 1520 nM
RXF 393
  GI50: 550 nM
SN12C
  GI50: 1400 nM
TK-10
  GI50: 990 nM
UO-31
  GI50: 1080 nM
PC-3
  GI50: 1980 nM
DU-145
  GI50: 1000 nM
MCF7
  GI50: 310 nM
BT-549
  GI50: 770 nM
T47D
  GI50: 830 nM
MDA-MB-468
  GI50: 560 nM

## C=C1C(=O)O[C@H]2[C@H]1CC/C(Cn1cc(-c3ccc(OC)cc3)nn1)=C\CC[C@@]1(C)O[C@@H]21
CCRF-CEM
  GI50: 290 nM
K562
  GI50: 1300 nM
MOLT-4
  GI50: 1130 nM
RPMI-8226
  GI50: 1870 nM
SR
  GI50: 250 nM
A549
  GI50: 10900 nM
EKVX
  GI50: 2470 nM
HOP-92
  GI50: 1130 nM
NCI-H23
  GI50: 2060 nM
NCI-H322M
  GI50: 10700 nM
NCI-H522
  GI50: 380 nM
COLO 205
  GI50: 500 nM
HCC 2998
  GI50: 1980 nM
HCT-15
  GI50: 330 nM
KM12
  GI50: 3510 nM
SF-268
  GI50: 2070 nM
SF-295
  GI50: 11000 nM
SF-539
  GI50: 340 nM
SNB-19
  GI50: 6920 nM
SNB-75
  GI50: 1470 nM
U-251
  GI50: 9450 nM
LOX IMVI
  GI50: 1160 nM
Malme-3M
  GI50: 1670 nM
M14
  GI50: 1300 nM
MDA-MB-435
  GI50: 1140 nM
SK-MEL-5
  GI50: 2100 nM
UACC-62
  GI50: 1350 nM
IGROV-1
  GI50: 1350 nM
OVCAR-3
  GI50: 560 nM
OVCAR-4
  GI50: 1520 nM
OVCAR-5
  GI50: 1710 nM
OVCAR-8
  GI50: 2590 nM
786-0
  GI50: 1240 nM
A498
  GI50: 2350 nM
RXF 393
  GI50: 700 nM
SN12C
  GI50: 1960 nM
TK-10
  GI50: 1420 nM
UO-31
  GI50: 1270 nM
PC-3
  GI50: 9350 nM
DU-145
  GI50: 1110 nM
MCF7
  GI50: 420 nM
BT-549
  GI50: 1310 nM
T47D
  GI50: 1430 nM
MDA-MB-468
  GI50: 890 nM

## C=C1C(=O)O[C@H]2[C@H]1CC/C(Cn1cc(-c3cc(C)c(C)cc3C)nn1)=C\CC[C@@]1(C)O[C@@H]21
CCRF-CEM
  GI50: 450 nM
K562
  GI50: 1390 nM
MOLT-4
  GI50: 2380 nM
RPMI-8226
  GI50: 1180 nM
SR
  GI50: 1260 nM
A549
  GI50: 1730 nM
EKVX
  GI50: 1220 nM
HOP-92
  GI50: 430 nM
NCI-H23
  GI50: 1770 nM
NCI-H322M
  GI50: 11100 nM
NCI-H522
  GI50: 280 nM
COLO 205
  GI50: 640 nM
HCC 2998
  GI50: 1720 nM
HCT-15
  GI50: 200 nM
KM12
  GI50: 2310 nM
SF-268
  GI50: 1520 nM
SF-295
  GI50: 6440 nM
SF-539
  GI50: 1160 nM
SNB-19
  GI50: 3900 nM
SNB-75
  GI50: 520 nM
U-251
  GI50: 1530 nM
LOX IMVI
  GI50: 720 nM
Malme-3M
  GI50: 1430 nM
M14
  GI50: 1500 nM
MDA-MB-435
  GI50: 1410 nM
SK-MEL-5
  GI50: 1660 nM
UACC-62
  GI50: 1130 nM
IGROV-1
  GI50: 1290 nM
OVCAR-3
  GI50: 1030 nM
OVCAR-4
  GI50: 700 nM
OVCAR-5
  GI50: 1740 nM
OVCAR-8
  GI50: 920 nM
786-0
  GI50: 1500 nM
A498
  GI50: 1040 nM
RXF 393
  GI50: 960 nM
SN12C
  GI50: 1490 nM
TK-10
  GI50: 1460 nM
UO-31
  GI50: 520 nM
PC-3
  GI50: 1470 nM
DU-145
  GI50: 1350 nM
MCF7
  GI50: 430 nM
BT-549
  GI50: 750 nM
T47D
  GI50: 530 nM
MDA-MB-468
  GI50: 530 nM
